Screens as filed in PubChem BioAssay.
Sampled rows, rich in hits. Any-hit rate of the full collection: about 3.7%.
FGF22 binding-1: FGF22 (human) thermal shift binding | Q9HCT0 | recombinant FGF22 thermal shift, SYPRO orange fluorescence; percent of sucrose octasulfate shift, DMSO zero | activity (Tm shift, normalised), % at 9.99 µM | actives 1.5% (n = 340,000) | AID 651658;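 active = mean Tm shift, scaled 0 neutral to 100 positive control, at about 1.3% or above, every replicate too, limit read from the data; inconclusive = no clear call, values can overlap the other calls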
E-sel inducer: induces E-selectin expression in human endothelial cells. HUVEC E-selectin immunofluorescence imaging; normalized: neutral wells 0, TNF-alpha wells 100. activation, % at 7.58 µM. actives 0.37% (n = 260,000). AID 686992;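 active = mean E-selectin-positive cell signal at least 10% of the positive control, reached in at least 60% of replicates, without over 20% cell loss; inconclusive = no rule given, readout overlaps actives, possibly toxicity-flagged; inactive = the rest, including those meeting only one limit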
Target sequence (P16581 whole entry, looked up): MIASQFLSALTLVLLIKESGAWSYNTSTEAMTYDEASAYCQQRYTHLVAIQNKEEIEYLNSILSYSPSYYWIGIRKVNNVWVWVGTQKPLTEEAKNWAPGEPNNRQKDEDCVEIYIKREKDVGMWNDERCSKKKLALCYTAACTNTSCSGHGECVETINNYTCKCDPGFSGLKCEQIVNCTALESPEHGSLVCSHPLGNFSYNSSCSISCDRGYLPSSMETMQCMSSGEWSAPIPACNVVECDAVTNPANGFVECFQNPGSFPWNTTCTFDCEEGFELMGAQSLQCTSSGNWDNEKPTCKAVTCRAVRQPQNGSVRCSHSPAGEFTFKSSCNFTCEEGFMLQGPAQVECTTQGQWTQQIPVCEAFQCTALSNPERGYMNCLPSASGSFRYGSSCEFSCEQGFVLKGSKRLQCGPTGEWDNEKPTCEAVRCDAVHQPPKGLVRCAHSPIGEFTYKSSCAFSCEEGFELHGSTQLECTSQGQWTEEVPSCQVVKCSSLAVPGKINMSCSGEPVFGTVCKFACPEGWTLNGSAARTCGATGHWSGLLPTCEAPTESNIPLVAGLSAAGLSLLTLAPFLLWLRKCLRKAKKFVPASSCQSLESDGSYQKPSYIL
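Test system – human umbilical vein endothelial cells (HUVEC), E-selectin induction · Input – 3,000 HUVEC seeded per well · Buffer or medium – EGM-2, gelatin · Compound dosing – single-point compound dose · Detection – immunofluorescence imaging · Measure – percent E-selectin-positive cells · Controls – TNF-alpha high, DMSO low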
DENV2 CPE: inhibitors of DENV2 cytopathic effect; DENV2-infected cells, cytopathic effect rescue, plate reader; CPE inhibition, % at 9.99 µM; actives 1.7% (n = 350,000); AID 651640; in the data active = CPE inhibition above about 20%, passing the limit was not always enough; inconclusive = no clear call, values can overlap the other calls; tested in BHK-21 cells;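 also: 0% = median of neutral control wells and 100% = median of positive control wells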
ERAP1 inh: inhibitors of human ERAP1 aminopeptidase. actives 0.15% (n = 340,000). inhibition, % at 10.7 µM. recombinant ERAP1, Leu-AMC fluorescence, 60 min;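 active = mean replicate inhibition of at least 30%, or all replicates individually reaching that 30% level; inactive = mean below 30% and not every replicate reaching it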;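 also: 0% = neutral control wells and 100% = L-leucinethiol positive control wells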
F508del corr: correctors of CFTR F508del function in bronchial epithelial cells | CFBE cells, YFP halide quenching; stimulated with forskolin plus potentiator P3; % fluorescence drop versus neutral controls | activity (quench increase), % at 7.58 µM | actives 0.36% (n = 350,000) | AID 720511;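 active = mean added fluorescence quench of at least 8% versus neutral control, with both replicates also reaching 8%; inconclusive = only one of the mean or replicate conditions met; inactive = mean below 8% and not both replicates reaching 8%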;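 also: cells transiently co-express mutant CFTR-F508del with the halide-sensitive YFP; corrector assay measuring rescue of mutant channel to the surface after 24 h compound exposure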
FGF22 binding-2: binds human FGF22 shifting its melting temperature. shares compounds with FGF22 binding-1. recombinant FGF22 thermal shift, SYPRO orange fluorescence. thermal shift activity, °C (ΔTm) at 38 µM. actives 2% (n = 1,000);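 active = fitted rise in melting shift crosses a set limit at or below the top valid dose tested; inconclusive = flat fit at mid-level activity, or a poor quality fit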
TSA no protein: shows thermal shift signal without protein, FGF22 counter-screen; shares compounds with FGF22 binding-1; compound-only SYPRO orange thermal shift counter-screen, no protein; AC50, µM (top dose mostly 38 µM); actives 2% (n = 1,000); AID 743019;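 active = rising signal whose fitted curve reaches the 0.54 level within the top valid dose, showing a melting point, actives reach about 13 µM in these data; inactive = the rest, including activity in the opposite direction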; also: value is where the raw curve crosses a fixed level and not half-maximal
Numbers without * were called inactive; i = inactive; ? = inconclusive; . = no result shown; [ ] = remark or other dose.

SMILES	FGF22 binding-1	E-sel inducer	DENV2 CPE	ERAP1 inh	F508del corr	FGF22 binding-2	TSA no protein
C/C(=N\NC(=O)c1ccc(NS(=O)(=O)c2cccs2)cc1)c1cccs1	1.5*	0	0	-3	0	0.017	i
C[C@@H]1CN([C@@H](C)CO)C(=O)c2cc(NC(=O)CCC(F)(F)F)ccc2O[C@H]1CN(C)Cc1ccccc1	0	0	6	-3	-2	.	.
C[C@@H]1CN([C@H](C)CO)S(=O)(=O)c2ccc(C#Cc3cccnc3)cc2O[C@@H]1CN(C)C	0	0	5	5	1	.	.
CC(C)NC(=O)Nc1cccc2c1O[C@@H](CN(C)Cc1ccc(C(=O)Nc3ccccc3N)cc1)[C@@H](C)CN([C@H](C)CO)C2=O	1.5*	0	-11	1	2	0.17	i
COc1ccc(S(=O)(=O)Nc2ccc(NC(C)=O)cc2)cc1Cl	1.7*	.	0	-3	-3	-0.005	i
CC(C)C#Cc1cnc2c(c1)C(=O)N([C@@H](C)CO)C[C@@H](C)[C@@H](CN(C)C(=O)c1cnccn1)O2	1.6*	0	-1	-7	2	-0.002[42 µM]	i
COc1ccc(-c2ccc([C@@H]3[C@@H](CO)N4C(=O)CN(Cc5ccc(C)cc5)C[C@H]34)cc2)cc1	.	0	1	1	-3	.	.
COc1cc(OC)cc(C(=O)Nc2nc3ccc(S(C)(=O)=O)cc3s2)c1	1.4*	0	-5	-5	6	0.02	i
O=C1C=CCCN1S(=O)(=O)/C=C/c1ccccc1	17*	.	0	0	-5	0.039	i
O=C(CN1CCOCC1)N1CC[C@@H]2[C@H](CO)Nc3ccc(-c4ccccc4)cc3[C@@H]21	0	0	18	-9	1	.	.
C[C@@H]1CN([C@@H](C)CO)C(=O)c2cc(C#CCN(C)C)cnc2O[C@H]1CN(C)Cc1cccc(C(=O)O)c1	0	.	-5	0	-1	.	.
O=C(C[C@H]1CC[C@H]2[C@@H](COC[C@@H](O)CN2CC2CC2)O1)NCc1ccc(Cl)cc1	0	0	?	-2	-1	.	.
CCS(=O)(=O)Nc1ccc2c(c1)C(=O)N(C)C[C@H](OC)[C@@H](C)CN[C@@H](C)CO2	0	0	25*	0	.	.	.
Cc1cc(-c2onc(C)c2C(N)=O)no1	0	.	8	-1	-1	.	.
N#Cc1ccc(C23OCCN2CCn2c3c3ccccc3[n+]2[O-])cc1 (stereo unspecified)	0	1	9	5	-7	.	.
CC(C)C#Cc1cnc2c(c1)C(=O)N([C@H](C)CO)C[C@H](C)[C@H](CN(C)C(=O)c1cnccn1)O2	1.5*	2	16	-4	-2	-0.007[42 µM]	i
CN(C)CC(=O)N[C@H]1C=C[C@@H](CC(=O)NCCN2CCCCC2)O[C@H]1CO	0	-1	1	0	1	.	.
Cc1noc(C)c1NC(=O)Nc1ccc2c(c1)C(=O)N([C@@H](C)CO)C[C@@H](C)[C@H](CN(C)C(=O)CCCN(C)C)OCCCC[C@@H](C)O2	-1	0	-2	-1	1	.	.
CC(=O)N(C)C[C@@H]1Oc2ncc(C#CC(C)(C)O)cc2C(=O)N([C@@H](C)CO)C[C@H]1C	1.6*	0	20*	2	-1	-0.045	i
O=C(Nc1cccc(F)c1)N1CC(=O)N2[C@@H](CO)[C@@H](c3ccc(Br)cc3)[C@@H]2C1	1.3*	0	5	1	1	0.25[42 µM]	i
O=C(c1cccc(F)c1)N1C[C@@H]2[C@H](c3ccccc31)[C@H](CO)N2C(=O)C1CCCCC1	66*	0	-14	-1	-4	-0.081[42 µM]	i
CCCC(=O)c1ccc(OCc2cn(CC(=O)c3ccc(O)cc3)nn2)cc1	1.5*	0	-9	2	-5	0.04	i
COC(=O)c1c(Sc2ccccc2)c2ccccc2n1C	0	0	6	8	-1	.	.
COCCNC(=O)C[C@H]1C[C@@H]2c3cc(NC(=O)Nc4ccc(F)cc4)ccc3O[C@@H]2[C@@H](CO)O1	0	0	1	.	0	.	.
N#Cc1cccc(NC(=O)c2ccc(S(=O)(=O)N3CCOCC3)cc2)c1	2.7*	0	1	3	1	0.11	i
SMILES	FGF22 binding-1	E-sel inducer	DENV2 CPE	ERAP1 inh	F508del corr	FGF22 binding-2	TSA no protein
COc1ccc(NC(=O)CN2CCN(c3ccccc3)CC2)cc1	42	.	3	-4	1	.	.
C[C@@H]1CN([C@H](C)CO)C(=O)Cc2cc(NC(=O)Cc3ccccc3)ccc2O[C@H]1CN(C)C(=O)Nc1ccccc1	0	0	-10	-3	1	.	.
Cn1cnc(S(=O)(=O)N2CC[C@@H]3[C@H](CO)Nc4ccc(C#Cc5ccccc5)cc4[C@@H]32)c1	0	1	.	.	-2	.	.
COc1ccc(NS(=O)(=O)c2cccc(C(=O)NNC(=O)c3ccccc3O)c2)cc1	2.0*	.	-2	3	2	0.093	i
O=c1ccc2nc3ccccc3sc-2c1	1.7*	0	?	8	2	-0.45	i
CCCNC(=O)C1(C)CCCN(C(=O)C2(c3ccc(Cl)cc3)CCCC2)C1 (stereo unspecified)	0	0	?	7	0	.	.
CCOC(=O)c1c(C)[nH]c(C)c1C(=O)COC(=O)/C=C/c1ccccc1[N+](=O)[O-]	2.0*	-2	?	1	-4	-0.03	i
COc1cccc(NC(=O)CN2C(=O)NC(CCc3ccccc3)C2=O)c1 (stereo unspecified)	0	.	0	-3	1	.	.
Nc1ncnc2c1ncn2C1O[C@H](CO)[C@@H](O)[C@@H]1O (stereo partly specified)	0	2	13	-1	3	.	.
CO[C@@H]1CN(C)C(=O)c2cc(NC(=O)Nc3ccc(F)cc3)ccc2OC[C@@H](C)N(C(=O)c2cnccn2)C[C@H]1C	0	0	-6	4	-3	.	.
CCCC#Cc1cnc2c(c1)C(=O)N([C@@H](C)CO)C[C@H](C)[C@@H](CN(C)C(=O)CN1CCOCC1)O2	0	-1	10	3	3	.	.
CCC(=O)Nc1ccc2c(c1)C(=O)N(C)[C@@H]1CC[C@@H](CC(=O)N3CCc4ccccc4C3)O[C@H]1CO2	.	0	.	.	2	.	.
COc1ccc(NC(=O)N(C)C[C@H]2OCCCC[C@@H](C)Oc3ccc(NC(=O)C4CCCCC4)cc3C(=O)N([C@H](C)CO)C[C@@H]2C)cc1	0	0	-1	2	0	.	.
COc1ccc(C(=O)C2CCCN(C(=O)c3cc(C(C)C)no3)C2)cc1F (stereo unspecified)	9.8*	0	3	1	4	0.065	i
COc1ccccc1-c1ccc2n(c1=O)C[C@@H]1[C@@H](CO)[C@H](C(=O)NC3CCC3)N(C(=O)NC(C)C)[C@H]21	15*	0	?	0	-1	0.026	i
